These results are taken from ChEMBL document CHEMBL5236609, “Optimization of 1,2,4-Triazole-3-thiones toward Broad-Spectrum Metallo-β-lactamase Inhibitors Showing Potent Synergistic Activity on VIM- and NDM-1-Producing Clinical Isolates” (J Med Chem, 2022).

One may read the Ki as a dissociation constant, usually derived from enzyme kinetics or from competition with a known ligand. Usually inhibition stands for the relative decrease from the control value, in per cent. One may read the MIC as the smallest concentration in the dilution series that meets the test's criterion for growth inhibition.

The structures appear in SMILES notation.

Assay [1] in a line: Inhibition of bacterial VIM-1 (unknown origin) expressed in Escherichia coli EXPRESS BL21(DE3) assessed as inhibition constant by measuring rate of substrate hydrolysis by UV-visible spectrophotometry. More on the design: species or system Bacteria. An outline of the steps:
(§1)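 Reporter-substrate assay with purified MBL (1–70 nM final) in 50 mM HEPES pH 7.5 at 30 °C. […] Inhibitor 0.5–1000 μM final. Ki derived from the v0/vi vs [I] slope assuming competitive inhibition, or from a Dixon plot. Ki given when inhibition >70%, otherwise % inhibition at 100 μM. Triplicate.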

The nature of assay [2]: Inhibition of bacterial VIM-2 (unknown origin) expressed in Escherichia coli EXPRESS BL21(DE3) assessed as inhibition constant by measuring rate of substrate hydrolysis by UV-visible spectrophotometry. More on the design: species or system Bacteria. An outline of the steps:
as §1

Assay [3] is described as follows: Inhibition of bacterial VIM-4 (unknown origin) expressed in Escherichia coli EXPRESS BL21(DE3) assessed as inhibition constant by measuring rate of substrate hydrolysis by UV-visible spectrophotometry. More on the design: species or system Bacteria. An outline of the steps: as §1
Assay [4] has as its system Bacteria. The assay can be described thus: Inhibition of bacterial NDM-1 (unknown origin) expressed in Escherichia coli EXPRESS BL21(DE3) assessed as inhibition constant by measuring rate of substrate hydrolysis at 100 uM by UV-visible spectrophotometry relative to control. An outline of the steps: as §1
Assay [5] concerns Bacteria. The assay can be described thus: Inhibition of bacterial IMP-1 (unknown origin) expressed in Escherichia coli EXPRESS BL21(DE3) assessed as inhibition constant by measuring rate of substrate hydrolysis at 100 uM by UV-visible spectrophotometry relative to control. An outline of the steps:
as §1

The test system of assay [6] is Klebsiella pneumoniae. Briefly: Antimicrobial activity against blaVIM-1-producing multidrug-resistant Klebsiella pneumoniae K47-25 clinical isolate assessed as meropenem MIC at 32 ug/ml by broth microdilution method (reference value: […] ug/ml). As to conditions: dose 32 µg/ml. It is filed as functional. An outline of the steps:
(§2)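 Inoculum was 5×10^4 CFU/well. Each inhibitor was present at a fixed 32 μg/mL, and MICs were also taken without inhibitor.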
On the technique in general: In broth dilution the organism is exposed to a series of concentrations in liquid medium.

The test system of assay [7] is Klebsiella pneumoniae. Briefly: Antimicrobial activity against blaVIM-4-producing multidrug-resistant Klebsiella pneumoniae VA-416/02 clinical isolate assessed as meropenem MIC at 32 ug/ml by broth microdilution method (reference value: […] ug/ml). It counts as functional. Conditions: dose 32 µg/ml. In outline:
as §2

A further assay has as its system Pseudomonas aeruginosa. Briefly: Antimicrobial activity against blaVIM-2-producing multidrug-resistant Pseudomonas aeruginosa VA-182/00 clinical isolate assessed as meropenem MIC at 32 ug/ml by broth microdilution method (reference value: 128 ug/ml). As to conditions: dose 32 µg/ml. It is filed as functional. An outline of the steps: as §2
Another assay has as its system Escherichia coli. The assay can be described thus: Antimicrobial activity against blaNDM-1-producing multidrug-resistant Escherichia coli SI-004 clinical isolate assessed as meropenem MIC at 32 ug/ml by broth microdilution method (reference value: 64 ug/ml).
Assay [8] in a line: Inhibition of bacterial NDM-1 (unknown origin) expressed in Escherichia coli EXPRESS BL21(DE3) assessed as inhibition constant by measuring rate of substrate hydrolysis by UV-visible spectrophotometry. More on the design: species or system Bacteria. In outline: as §1
Assay [9] has as its system Bacteria. Briefly: Inhibition of bacterial VIM-2 (unknown origin) expressed in Escherichia coli EXPRESS BL21(DE3) assessed as inhibition constant by measuring rate of substrate hydrolysis at 100 uM by UV-visible spectrophotometry relative to control. An outline of the steps:
as §1

With `Cn1cncc1CN(Cc1c[nH]cn1)[C@@H](CCCn1c(-c2ccccc2)n[nH]c1=S)C(=O)O`, the figures for the Ki in assay [1], in assay [2] and in assay [3] were 4400 nM, 3200 nM and 3800 nM, respectively. Besides, the inhibition in the assay with Bacteria [4] was found to be 66%; with Bacteria [5], 50%. Besides, the MIC in the assay on Klebsiella pneumoniae [6] turned out to be 2 µg/mL; in the assay with Klebsiella pneumoniae [7], 4 µg/mL; in the assay on Pseudomonas aeruginosa it was 128 µg/mL; in the assay on Escherichia coli it was 32 µg/mL.
With `O=C(O)[C@H](CCCn1c(-c2ccccc2)n[nH]c1=S)N(Cc1cscn1)Cc1cscn1`, the Ki is 2400 nM in assay [1], 2500 nM in assay [2], 2000 nM in [3] and 6500 nM in [8]. For the same compound, the inhibition with Bacteria [5] came to 48%. Further, the MIC in the assay on Klebsiella pneumoniae [6] amounted to 1 µg/mL; with Klebsiella pneumoniae [7] it was 1 µg/mL; in the assay on Pseudomonas aeruginosa, 128 µg/mL; in the assay with Escherichia coli it was 32 µg/mL.
Take `O=C(O)[C@H](CCCn1c(C2CCCCC2)n[nH]c1=S)N(Cc1c[nH]cn1)Cc1c[nH]cn1`: the Ki in assay [1] came out at 280 nM; in assay [2], 110 nM; in assay [3], 90 nM; in assay [8] it was 3.5 nM. Moreover, the inhibition in the assay on Bacteria [5] was 48%. Also, the MIC stood at 0.06 µg/mL with Klebsiella pneumoniae [6], 0.12 µg/mL in the assay with Klebsiella pneumoniae [7], 8 µg/mL with Pseudomonas aeruginosa and 0.06 µg/mL in the assay with Escherichia coli.
Take `O=C(O)[C@H](CCCn1c(-c2ccccc2)n[nH]c1=S)NCc1cccc(O)c1O`: the Ki in assay [1] was 8100 nM; in assay [3], 4200 nM. The inhibition with Bacteria [9] worked out at 57%; with Bacteria [4], 37%; with Bacteria [5], 32%.
Take `O=C(O)[C@H](CCCn1c(-c2ccccc2)n[nH]c1=S)N(Cc1cccnc1)Cc1c[nH]cn1`: the Ki stood at 5200 nM in assay [1], 1800 nM in assay [2], 1700 nM in assay [3] and 34800 nM in assay [8]. Besides, in the assay with Bacteria [5], the inhibition was below 30%. The MIC in the assay on Klebsiella pneumoniae [6] is 4 µg/mL; with Klebsiella pneumoniae [7], 1 µg/mL; in the assay on Pseudomonas aeruginosa it was 128 µg/mL; with Escherichia coli, 64 µg/mL.
With `O=C(O)[C@H](CCCn1c(-c2ccccc2)n[nH]c1=S)N(Cc1cn[nH]c1)Cc1c[nH]cn1`, the Ki worked out at 4600 nM in assay [1] and 2000 nM in assay [3]. Further, the results for the inhibition with Bacteria [9], in the assay on Bacteria [4] and in the assay on Bacteria [5] were 53%, 37% and 34%, respectively.
In the case of `O=C(O)[C@H](CCCn1c(-c2cccc(-c3ccccc3)c2)n[nH]c1=S)N(Cc1c[nH]cn1)Cc1c[nH]cn1`, the Ki was 130 nM in assay [1], 90 nM in [2], 70 nM in assay [3] and 13 nM in [8]. The inhibition in the assay on Bacteria [5] is 69%. Moreover, the MIC in the assay on Klebsiella pneumoniae [6] turned out to be 0.03 µg/mL; with Klebsiella pneumoniae [7], 0.03 µg/mL; in the assay on Pseudomonas aeruginosa, 8 µg/mL; in the assay on Escherichia coli, 0.06 µg/mL.
`O=C(O)[C@H](CCCn1c(-c2ccccc2)n[nH]c1=S)N(Cc1cnccn1)Cc1cnccn1`: the inhibition constant (Ki) in assay [1] stood at 2500 nM; in assay [2], 1200 nM; in [3] it was 630 nM; in assay [8], 17900 nM. Further, the inhibition in the assay on Bacteria [5] is 51%. Further, the MIC with Klebsiella pneumoniae [6] was found to be 4 µg/mL; in the assay on Klebsiella pneumoniae [7], 2 µg/mL; with Pseudomonas aeruginosa it was 128 µg/mL; with Escherichia coli, 32 µg/mL.
`O=C(O)[C@H](CCCn1c(-c2ccccc2)n[nH]c1=S)N(Cc1c[nH]cn1)Cc1cncs1`: the Ki in assay [1] was determined as 2500 nM; in [2], 1100 nM; in assay [3] it was 770 nM; in assay [8] it was 13100 nM. Besides, the inhibition with Bacteria [5] was 39%. In addition, the MIC in the assay on Klebsiella pneumoniae [6] was found to be 1 µg/mL; with Klebsiella pneumoniae [7] it was 2 µg/mL; in the assay on Pseudomonas aeruginosa, 128 µg/mL; in the assay with Escherichia coli, 32 µg/mL.
As for `O=C(O)[C@H](CCCn1c(-c2ccccc2)n[nH]c1=S)N(Cc1cnccn1)Cc1c[nH]cn1`, the Ki in assay [1] was determined as 3300 nM; in [2], 2400 nM; in assay [3], 1900 nM; in [8] it was 890 nM. The inhibition with Bacteria [5] was 43%. The MIC in the assay with Klebsiella pneumoniae [6] was found to be 4 µg/mL; with Klebsiella pneumoniae [7], 1 µg/mL; in the assay with Pseudomonas aeruginosa, 128 µg/mL; in the assay on Escherichia coli it was 8 µg/mL.
Consider `O=C(O)[C@H](CCCn1c(-c2ccccc2)n[nH]c1=S)N(Cc1ncc[nH]1)Cc1ncc[nH]1`, for which the Ki was 690 nM in assay [1], 900 nM in [2], 660 nM in assay [3] and 20 nM in assay [8]. Also, in the assay on Bacteria [5], the inhibition was found to be 61%.
On to `S=c1[nH]nc(-c2ccccc2)n1CCCCN(Cc1c[nH]cn1)Cc1c[nH]cn1`, for which the Ki in [1] worked out at 850 nM; in assay [2], 1500 nM; in assay [3], 900 nM; in [8], 9200 nM. Besides, in the assay on Bacteria [5], the inhibition amounted to 34%. The MIC amounted to 4 µg/mL in the assay with Klebsiella pneumoniae [6], 1 µg/mL in the assay with Klebsiella pneumoniae [7], 128 µg/mL with Pseudomonas aeruginosa and 32 µg/mL in the assay on Escherichia coli.
For `O=C(O)[C@H](CCCn1c(Cc2ccccc2)n[nH]c1=S)N(Cc1c[nH]cn1)Cc1c[nH]cn1`, the Ki worked out at 120 nM in assay [1], 410 nM in assay [2], 120 nM in assay [3] and 90 nM in assay [8]. Besides, the inhibition with Bacteria [5] was determined as 54%. Further, the MIC with Klebsiella pneumoniae [6] is 0.03 µg/mL; in the assay with Klebsiella pneumoniae [7], 0.03 µg/mL; in the assay on Pseudomonas aeruginosa it was 8 µg/mL; in the assay on Escherichia coli it was 0.06 µg/mL.
Take `O=C(O)[C@H](CCCn1c(-c2ccccc2)n[nH]c1=S)N(Cc1ccccc1)Cc1c[nH]cn1`: the Ki in assay [1] is 4100 nM; in assay [2] it was 2100 nM; in [3] it was 1000 nM. Also, the inhibition amounted to 60% with Bacteria [4] and 45% in the assay with Bacteria [5]. The minimum inhibitory concentration (MIC) in the assay on Klebsiella pneumoniae [6] worked out at 2 µg/mL; with Klebsiella pneumoniae [7], 2 µg/mL; in the assay on Pseudomonas aeruginosa it was 128 µg/mL; with Escherichia coli, 32 µg/mL.
Turning to `COc1cccc(CN(Cc2cccc(OC)c2OC)[C@@H](CCCn2c(-c3ccccc3)n[nH]c2=S)C(=O)O)c1OC`, the figures for the Ki in [1], in [2] and in assay [3] were 2000 nM, 760 nM and 360 nM, respectively. Moreover, the values for the inhibition in the assay on Bacteria [4] and in the assay on Bacteria [5] were 43% and below 30%, respectively. Besides, the MIC came out at 2 µg/mL in the assay with Klebsiella pneumoniae [6], 4 µg/mL in the assay on Klebsiella pneumoniae [7], 128 µg/mL with Pseudomonas aeruginosa and 64 µg/mL in the assay on Escherichia coli.
Regarding `O=C(O)[C@H](CCCn1c(-c2ccccc2)n[nH]c1=S)N(Cc1c[nH]cn1)Cc1ncc[nH]1`, the Ki in [1] was 450 nM; in assay [2], 3300 nM; in [3], 350 nM; in assay [8] it was 2700 nM. Besides, the inhibition with Bacteria [5] is 49%. The MIC in the assay with Klebsiella pneumoniae [6] came out at 0.06 µg/mL; with Klebsiella pneumoniae [7] it was 0.06 µg/mL; in the assay on Pseudomonas aeruginosa it was 8 µg/mL; in the assay on Escherichia coli, 0.06 µg/mL.
`O=C(O)[C@H](CCCn1c(-c2ccccc2)n[nH]c1=S)N(Cc1cn[nH]c1)Cc1cn[nH]c1`: the figures for the Ki in [1], in assay [2] and in assay [3] were 3700 nM, 2500 nM and 290 nM, respectively. Moreover, the inhibition in the assay on Bacteria [4] and in the assay with Bacteria [5] was below 30% each time. Also, the MIC in the assay on Klebsiella pneumoniae [6] was 2 µg/mL; in the assay with Klebsiella pneumoniae [7] it was 1 µg/mL; in the assay on Pseudomonas aeruginosa it was 128 µg/mL; with Escherichia coli, 64 µg/mL.
As for `O=C(O)[C@H](CCCn1c(-c2ccccc2)n[nH]c1=S)N(Cc1c[nH]cn1)Cc1cscn1`, the Ki in assay [1] was 820 nM; in assay [2] it was 350 nM; in assay [3], 350 nM; in assay [8], 30 nM. In addition, the inhibition in the assay on Bacteria [5] is 59%. Besides, the MIC in the assay on Klebsiella pneumoniae [6] was 0.12 µg/mL; with Klebsiella pneumoniae [7], 0.06 µg/mL; with Pseudomonas aeruginosa it was 16 µg/mL; with Escherichia coli, 4 µg/mL.
